PGC1a acetyl inh: lowers PGC1a acetylation signal in U2OS cells. AID 651687. inhibition, % at 15.6 µM. 0.17% of 350,000 active. AlphaScreen anti-acetyl-lysine; with virally co-expressed GCN5 acetyltransferase;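 active means every replicate shows inhibition of at least 40%; inconclusive means mean inhibition at least 40% but some replicate below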;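 further: 0% = neutral control wells and 100% = positive control wells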
rRNA inh HTS: selective bacterial rRNA inhibition in E. coli; E. coli WT GFP vs humanized-ribosome RFP mutants, fluorescence, 24 h; hits give low values; DMSO median 0, no signal -100; GFP signal change (wild-type ribosome), % (no concentration beside the values); 1.6% of 350,000 active;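 active means significant combined selectivity score with lowered wild-type GFP, culture density cut under 30%, mutant RFP and density less affected; inactive means any of these conditions unmet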
S100A4 MyoIIA: S100A4-myosin IIA interaction inhibition. inhibition, % at 10.7 µM. S100A4/TAMRA-MyoIIA peptide fluorescence polarization. AID 652163. P26447. 0.14% of 360,000 active;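 active means mean inhibition of at least 70% across replicates, with every replicate also reaching that level; inconclusive means mean inhibition reaches 70% but some replicates fall short; inactive means mean inhibition below 70%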
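Test system: S100A4 monomer protein. Medium: HEPES buffer with Ca2+, pH 7.2. Reagent: fluorescent myosin IIA peptide, 5 nM. Compound dosing: single-point compound testing. Timing: 5 min between mix addition and reading. Benchmarks: DMSO neutral and TFP positive wells.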
ARNT-TACC3 inh: disrupts binding between human ARNT and TACC3. Q9Y6A5. AlphaScreen His-ARNT PAS-B/GST-TACC3 binding, luminescence; TACC3 fragment carries E629A point mutation. 0.66% of 390,000 active. inhibition, % at 9.99 µM. AID 623870;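 active means mean inhibition of replicates at least 50% and at least half of replicates each reaching 50%; inconclusive means half or more replicates reach 50% but mean below 50%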;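 further: 0% = complete ARNT plus TACC3 wells and 100% = ARNT alone without TACC3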
CASP6 VEID inh: inhibitors of human caspase-6. purified caspase-6, Z-VEID-R110 cleavage fluorescence. inhibition, % at 12.5 µM. 0.53% of 350,000 active;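 active means mean inhibition across replicates at least about 35%, with every replicate also reaching that limit, limit read from the data; inconclusive means only one of the two criteria met; inactive means neither criterion met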;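 further: 0% = median of neutral control wells and 100% = no fluorescence left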
ERAP1 HTS inh: inhibitors of human ERAP1 aminopeptidase | Q9NZ08 | recombinant ERAP1, Leu-AMC fluorescence, 60 min | inhibition, % at 10.7 µM | 0.15% of 340,000 active;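 active means mean replicate inhibition of at least 30%, or all replicates individually reaching that 30% level; inactive means mean below 30% and not every replicate reaching it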;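 further: 0% = neutral control wells and 100% = L-leucinethiol positive control wells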
Target sequence (Q9NZ08 whole entry, looked up): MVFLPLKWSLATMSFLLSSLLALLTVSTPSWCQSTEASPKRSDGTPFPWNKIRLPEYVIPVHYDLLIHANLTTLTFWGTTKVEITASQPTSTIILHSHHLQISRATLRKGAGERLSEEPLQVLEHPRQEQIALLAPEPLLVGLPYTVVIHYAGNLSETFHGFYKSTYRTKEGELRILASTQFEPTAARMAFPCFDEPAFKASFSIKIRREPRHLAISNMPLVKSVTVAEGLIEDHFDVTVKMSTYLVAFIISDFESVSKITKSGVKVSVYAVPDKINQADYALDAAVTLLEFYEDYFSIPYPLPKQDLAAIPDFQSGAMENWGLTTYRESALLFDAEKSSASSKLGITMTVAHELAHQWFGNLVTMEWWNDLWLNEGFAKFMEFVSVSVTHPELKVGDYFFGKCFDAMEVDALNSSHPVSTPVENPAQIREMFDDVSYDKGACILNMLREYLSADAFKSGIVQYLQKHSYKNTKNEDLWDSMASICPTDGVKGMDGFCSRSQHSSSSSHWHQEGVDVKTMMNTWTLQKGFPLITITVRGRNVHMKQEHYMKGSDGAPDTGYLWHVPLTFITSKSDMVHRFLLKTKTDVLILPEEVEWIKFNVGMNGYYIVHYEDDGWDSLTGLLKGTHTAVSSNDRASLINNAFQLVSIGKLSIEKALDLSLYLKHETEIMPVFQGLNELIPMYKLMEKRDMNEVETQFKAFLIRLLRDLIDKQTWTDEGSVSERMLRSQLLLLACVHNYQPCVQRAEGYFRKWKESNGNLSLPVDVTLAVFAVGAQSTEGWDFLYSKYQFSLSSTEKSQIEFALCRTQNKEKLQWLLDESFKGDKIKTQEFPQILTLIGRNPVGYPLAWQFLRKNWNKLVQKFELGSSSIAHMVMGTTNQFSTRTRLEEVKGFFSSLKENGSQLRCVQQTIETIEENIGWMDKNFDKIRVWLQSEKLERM
HepG2 tox: cytotoxic compounds in HepG2 cells; HepG2 viability, ATP luminescence, 72 h; shares compounds with rRNA inh HTS; activity change, negative = cytotoxicity, unspecified at 26 µM; 30 tested, under 10 active;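 active means compounds whose fitted half-maximal signal-loss concentration is at most twice their highest valid dose; inconclusive means flat curve with 30 to 70% signal loss, or poor fit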
AID977621: wild-type E. coli growth inhibition versus H69 humanized strain – H69 mutant RFP, wild-type GFP, cherry-pick, dose response; shares compounds with rRNA inh HTS; fluorescence, 24 h; activity change, negative = inhibition at 50 µM; 1,900 tested, under 10 active; AID 977621;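 active means Wild-type ribosome reporter drop at least double the humanized mutant ribosome reporter drop, growth loss under a set limit; inconclusive means no clear call, values can overlap the other calls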;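 further: wild-type GFP and H69 mutant RFP strains grown together 50/50 in each well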
AID977628: growth of wild-type and h24-humanized E. coli strains – h24 mutant RFP vs wild-type GFP, cherry-pick, dose response | E. coli WT GFP strain growth, fluorescence, 24 h | 1,900 tested, under 10 active | shares compounds with rRNA inh HTS | activity change, negative = inhibition at 50 µM;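 active means compound lowering the normal-ribosome reporter at least twice as much as the humanized-ribosome reporter, growth loss under a set limit; inconclusive means no clear call, values can overlap the other calls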;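 further: wild-type GFP and h24 humanized RFP strains co-cultured 1 to 1 per well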
* marks the source's active call; other numbers are inactive results; ? = inconclusive; · = not tested or not shown; ! = not active in a repeat. Shown are actives, neighbours in structure and some others; about 2.4% of the full set was active somewhere.

SMILES	PGC1a acetyl inh	rRNA inh HTS	S100A4 MyoIIA	ARNT-TACC3 inh	CASP6 VEID inh	ERAP1 HTS inh	AID977621	AID977628	others
C[C@@H]1CN([C@H](C)CO)C(=O)c2cc(NC(=O)Cn3cnnn3)ccc2O[C@H]1CN(C)Cc1ccc(C(F)(F)F)cc1	6	-2	-8	4	2	0	·	·
C[C@H](CO)N1C[C@H](C)[C@@H](CN(C)Cc2ccc(Oc3ccccc3)cc2)Oc2ccc(NC(=O)C3CCCCC3)cc2C1=O	-10	5	·	·	·	·	·	·
C[C@@H]1CCCCO[C@H](CN(C)C)[C@@H](C)CN([C@H](C)CO)C(=O)c2cc(NC(=O)Nc3cccc4ccccc34)ccc2O1	-3	2	5	0	1	5	5.2	?
CSc1ccccc1NC(=O)c1ccccc1N(Cc1ccccc1)S(C)(=O)=O	-29	-24*	0	3	3	4	-1.6	·
CC(C)NC(=O)N(C)C[C@@H]1Oc2ccc(NC(=O)Cc3ccccc3)cc2CC(=O)N([C@@H](C)CO)C[C@@H]1C	-2	4	0	-9	-1	-2	·	·
CC(C)c1ccc2oc(=O)cc(CN3CCN(c4ccccc4)CC3)c2c1	8	·	·	-1	·	·	·	·
CS(=O)(=O)N(CC(=O)N1CCc2ccccc2C1)c1cccc(Br)c1	-8	-23*	-2	1	3	-1	-7.3	?
C[C@@H]1CCCCO[C@@H](CN(C)C(=O)c2ccccc2)[C@H](C)CN([C@@H](C)CO)C(=O)c2cc(NC(=O)Cc3ccccc3)ccc2O1	-1	-25*	-1	6	-2	-1	·	?
CO[C@H]1CN(C)C(=O)c2cc(NC(=O)c3ccc(F)cc3)ccc2OC[C@@H](C)N(C(=O)c2ccc(F)cc2)C[C@@H]1C	-1	-1	-1	-14	-7	3	·	·
O=S(=O)(Nc1ccc(-c2cnco2)cc1)c1ccccc1	·	-25*	-7	7	-1	-3	-11	·
C[C@@H]1CN([C@H](C)CO)C(=O)c2cc(NC(=O)CCC(F)(F)F)ccc2O[C@@H](C)CCCCO[C@H]1CN(C)C(=O)NC1CCCCC1	·	3	4	-9	2	2	·	·
C[C@@H]1CCCCO[C@@H](CN(C)C)[C@H](C)CN([C@@H](C)CO)C(=O)c2cc(NC(=O)Nc3cccc4ccccc34)ccc2O1	-10	3	-2	-5	-2	0	-5.2	6.2
CCCc1nc2ccc(Br)cn2c1Cc1cccc(Cl)c1	-3	-22*	-5	·	1	-2	-3.2	-3.3
COc1ccccc1-c1cnc2c(c1)C(=O)N([C@@H](C)CO)C[C@H](C)[C@@H](CN(C)Cc1cncnc1)O2	2	-2	11	-3	-6	2	·	·
COc1ccccc1NC(=O)CSc1sc2c(O)cc(=O)[nH]c2c1C#N	·	-2	-5	1	31	2	·	·
O=C(O)c1cc([N+](=O)[O-])ccc1NCc1ccccc1	·	-25*	-6	2	2	3	·	·	HepG2 tox=13
Cc1ccc(Nc2nc(C(=O)NCC3CCCO3)cs2)cc1 (stereo not drawn)	-4	-42*	1	-2	2	0	3.5	-3.1
C=C(C)Cn1c(SCC(=O)O)nc2c1c(=O)[nH]c(=O)n2C	3	-12*	-9	-4	2	3	?	?
CCC1CCCCN1S(=O)(=O)c1ccc(NC(=O)c2cccs2)cc1 (stereo not drawn)	-5	·	·	0	·	·	·	·
O=C(Cn1cc(COc2c(F)c(F)cc(F)c2F)nn1)c1ccc(O)cc1	·	-18*	19	-2	4	·	?	·
CC1CCCC(NC(=O)c2cc(S(=O)(=O)N3CCOCC3)ccc2F)C1C (stereo not drawn)	-3	1	1	·	0	-4	·	·
C=CCN1C(=O)c2n[nH]c(COC)c2C1c1ccc2c(c1)OCO2 (stereo not drawn)	·	6	-2	·	1	4	·	·
Cc1noc(C)c1NC(=O)Nc1ccc2c(c1)C(=O)N([C@H](C)CO)C[C@H](C)[C@H](CN(C)C(=O)Nc1ccc3c(c1)OCO3)OCCCC[C@H](C)O2	-10	0	-2	1	0	0	-1.4	12
COCC(=O)N1CCC2(CC1)CN(S(C)(=O)=O)[C@H](CO)c1c2c2ccc(OC)cc2n1C	5	1	8	·	·	0	·	·
Cc1nn(-c2ccc(N3CCCCC3)nn2)c(C)c1CCC(=O)Nc1ccc(F)cc1	-1	-28*	65	5	2	3	-17	?
SMILES	PGC1a acetyl inh	rRNA inh HTS	S100A4 MyoIIA	ARNT-TACC3 inh	CASP6 VEID inh	ERAP1 HTS inh	AID977621	AID977628	others
C[C@@H]1CN([C@H](C)CO)C(=O)c2cc(NS(=O)(=O)c3cccs3)ccc2O[C@H]1CN(C)S(=O)(=O)c1cccs1	8	-4	·	·	·	·	·	·
Cc1ccc(S(=O)(=O)N(C)c2ccccc2)cc1	-5	·	·	-1	·	·	·	·
C[C@@H]1CN([C@@H](C)CO)C(=O)CCCn2nncc2CO[C@H]1CN(C)C(=O)Nc1cccc(C(F)(F)F)c1	7	-17*	5	4	0	2	·	?
CCCNC(=O)N1CC2(C1)CN(C(=O)NC(C)C)[C@@H](CO)c1c2c2ccc(OC)cc2n1C	·	1	·	·	·	·	·	·
Cc1[nH]nc2c1C(c1ccc(F)cc1)N(Cc1ccccc1)C2=O (stereo not drawn)	·	-21*	1	·	1	4	·	?
CCS(=O)(=O)N1Cc2cc(C(=O)O)nc(-c3cccc(-c4ccc(C#N)cc4)c3)c2[C@@H]1CCO	3	4	4	·	0	1	·	·
Cc1cc(C)n(CC(O)COc2ccc3ccccc3c2)n1 (stereo not drawn)	-1	-29*	1	-5	0	-1	-16	·
O=C(Cc1cccnc1)N1CC(=O)N2[C@H](C1)[C@@H](c1ccc(C3=CCCCC3)cc1)[C@@H]2CO	-6	-17*	3	·	-2	1	·	?
COc1ccc(CCCc2nc3ccccc3[nH]2)cc1	6	-22*	-3	-6	1	·	-5.8	?
O=C(O)c1ccccc1-c1ccccc1C(=O)Nc1ccc2c(c1)CCC2	9	-21*	0	-6	3	·	-12	·
CC1=C(C(=O)OC2CCCCCC2)C(c2ccc(C)o2)C2=C(CCCC2=O)N1 (stereo not drawn)	-9	-3	2	-28	6	2	·	·
COc1ccc(-c2cc(C(=O)O)nc3ccc4ccccc4c23)cc1OC	-3	-29*	5	1	0	1	-17	·
COc1ccc(C(=O)NCCC2=CCCCC2)cc1[N+](=O)[O-]	·	-22*	-9	-5	2	2	-13	-10
Cc1noc(C)c1COc1cccc(C(=O)N2CCc3ccccc32)c1	-8	-41*	-18	3	0	0	-7.5	-11

Compound activity deposited in PubChem by Broad Institute.
